Screening results from PubChem.
Compounds with a hit are over-represented: about 1.3% of the library has one in this group of screens.
TAG inh = triacylglycerol accumulation inhibition | H9c2 cells, Nile Red lipid (TAG) fluorescence; cells loaded with 200 µM oleic acid | inhibition, % at 12.5 µM | actives 0.66% (n = 230,000);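 active means pattern-corrected inhibition of lipid staining of at least 50% with the nuclear-stain viability signal not falling by more than 50%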;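 further: 0% = DMSO wells and 100% = triacsin C control wells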
GSK3beta inhib = human GSK3beta kinase inhibition | GST-GSK3beta kinase, ADP-Glo luminescence, 60 min; active compounds read low | activity score (negative = inhibition), % at 10 µM | actives 0.038% (n = 300,000) | AID 2097;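 active means more than half of replicate wells score below -50%, meaning over 50% inhibition versus plate controls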;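 further: 0% = median DMSO wells and -100% = median GW8510 positive control wells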
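Test system: GST-fused GSK3beta enzyme, cell-free | Quantity: 1.6 ng GST-GSK3beta enzyme per well | Reagent: 25 µM ATP with peptide substrate | Schedule: 60 min enzyme reaction, room temperature | Signal: Luminescent ADP-Glo measurement of ADP formed | Read-out basis: Score relative to plate controls | Control set: DMSO and 20 µM GW8510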
GSK3A inh = human GSK-3 alpha kinase inhibition; P49840; ADP-Glo luminescence, 60 min; inhibition, % at 10 µM; actives 0.1% (n = 320,000); AID 2650;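 active means more than half of replicates show inhibition above 20%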;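 further: GST-tagged GSK-3 alpha with peptide substrate and 25 µM ATP; 0% = DMSO neutral wells and 100% = GW8510 positive control wells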
Target sequence (P49840 whole entry, looked up): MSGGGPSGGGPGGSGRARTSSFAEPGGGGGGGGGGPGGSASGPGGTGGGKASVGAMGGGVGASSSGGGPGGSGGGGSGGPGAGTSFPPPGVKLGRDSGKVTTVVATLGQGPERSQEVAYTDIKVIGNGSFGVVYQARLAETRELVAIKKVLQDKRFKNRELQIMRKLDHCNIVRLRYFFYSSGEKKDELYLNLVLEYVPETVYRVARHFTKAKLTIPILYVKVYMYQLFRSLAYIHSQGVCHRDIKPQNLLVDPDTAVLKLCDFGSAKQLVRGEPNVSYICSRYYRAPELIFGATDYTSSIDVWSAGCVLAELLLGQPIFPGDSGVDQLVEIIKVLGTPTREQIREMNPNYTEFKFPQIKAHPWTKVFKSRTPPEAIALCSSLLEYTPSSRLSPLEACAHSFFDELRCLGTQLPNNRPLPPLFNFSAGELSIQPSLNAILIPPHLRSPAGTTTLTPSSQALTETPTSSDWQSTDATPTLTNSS
STK33 kinase inh = human STK33 kinase inhibition | purified STK33, MBP phosphorylation, ADP-Glo luminescence | inhibition, % at 10 µM | actives 0.073% (n = 320,000);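 active means inhibition at or above 25%, using the most active replicate where run in duplicate; inactive means inhibition below 25%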
Lipid droplet = modulators of hepatic lipid droplet formation | AML12 mouse hepatocytes, oleate lipid droplets, BODIPY imaging | inhibition, % at 6.5 µM | actives 0.4% (n = 240,000) | AID 1656;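 active means lipid droplet intensity inhibited by at least 50%, with more than 500 cells counted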
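Material – AML12 mouse liver cells · Also added – oleate loading, 100 µM · Compound dosing – 6.5 µM single-point dosing · Times – overnight treatment with compound plus oleate · Measured by – fluorescence imaging, 20x objective, two fields per well · Read-out – percent inhibition of filter-corrected integrated lipid droplet intensity per well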
LANA-H2A inh = blocks KSHV LANA binding to histone H2A/H2B. actives 0.6% (n = 320,000). Q9QR71. inhibition, % (concentration not given with the values). cell-free LANA-H2A/H2B peptide, fluorescence polarization; in the data active means inhibition mostly above about 10%, no sharp cut-off; inactive means mostly below about 6.7%
Numbers without * were called inactive; . = no result given; + = active, no number.

SMILES | TAG inh | GSK3beta inhib | GSK3A inh | STK33 kinase inh | Lipid droplet | LANA-H2A inh
CCN(CC(=O)NCc1cccs1)C(=O)COc1ccc(C(C)=O)cc1 | 5 | . | 0 | -2 | . | +
Cc1ncc(/C=C2\C(=O)Nc3ccccc32)[nH]1 | . | 0 | 7 | 76* | 11 | 0
O=C(Nc1nc(-c2ccc(Cl)cc2)cs1)C1CCCO1 (centres undefined) | 19 | 1 | -3 | 0 | -12 | -4
O=C(Oc1ccc(C(=S)N2CCOCC2)cc1)c1cc([N+](=O)[O-])cc([N+](=O)[O-])c1 | . | -1 | 0 | -1 | . | 2
CCN1CCN(Cc2ccc(NC(=O)c3cc(NC(=O)c4cncc(-c5ccc(C#N)cc5)c4)cc(OC)c3)cc2C(F)(F)F)CC1 | 95* | -4 | 2 | 1 | 19 | -2
COc1ccccc1CNC(=O)CNCCc1ccc(OC)c(OC)c1 | -4 | 5 | -7 | -1 | -4 | 2
COc1ccc2occ(C(=O)c3coc4ccc(O)c(CN(C)C)c34)c2c1 | . | -68* | 85* | 4 | . | -3
NC(=O)c1nsc(C(=O)N(Cc2cccnc2)C(C(=O)NCc2ccccc2)c2ccc(O)cc2)c1N (centres undefined) | . | . | -1 | 0 | 12 | 0
O=C(NNS(=O)(=O)c1ccccc1)c1cccs1 | . | 4 | . | . | 13 | .
CCn1c(CN2CCOCC2)nnc1SCC(=O)Nc1ccccc1C | 6 | -4 | 1 | -1 | 28 | 127*
NC(Cc1c[nH]c2ccccc12)C(=O)Nc1ccccc1 (centres undefined) | . | 0 | 0 | 1 | . | 4
COc1ccccc1CC(=O)NNC(=O)c1ccc(C(C)(C)C)cc1 | -3 | 3 | -2 | 2 | -2 | -8
O=C(O)CCc1ccc(-c2ccc(F)cc2)n1CC1CCCO1 (centres undefined) | . | -1 | 7 | -1 | . | 37*
CC(C)(C)NC(=O)CC1C[C@H](C(=O)N2CCCCC2)[C@@]2(CCc3ccccc3)c3[nH]c4ccccc4c3CCN2C1=O (some centres undefined) | -3 | . | 0 | 0 | . | 32*
O=C1/C(=N\S(=O)(=O)c2cccs2)C([n+]2ccccc2)=C([O-])c2ccccc21 | 76* | 2 | -1 | 0 | -4 | 1
CC(C)(C)c1ccc(C(=O)NCc2nnc(SCC(=O)NCC3CCCO3)o2)cc1 (centres undefined) | 11 | -1 | 0 | -1 | 3 | -2
CCOc1cc2[nH]c(=O)n(CCc3ccc(OC)c(OC)c3)c(=O)c2cc1OCC | 59* | 4 | -1 | 1 | . | -3
O=S(=O)(N/N=C1/CC(c2ccccc2)Oc2ccccc21)c1ccccc1 (centres undefined) | -15 | . | . | . | . | .
O=C(CCCl)N(Cc1nc2ccccc2c(=O)[nH]1)Cc1cccs1 | -4 | -2 | -1 | 0 | 14 | 4
COc1ccc(C(=O)/C=C/Nc2ccc(S(=O)(=O)Nc3cc(OC)nc(OC)n3)cc2)c(OC)c1 | . | 1 | 18 | -1 | -2 | 17*
COc1ccccc1NC(=O)CN1C(=O)COc2ccc(S(=O)(=O)N3CCCCCC3)cc21 | . | 0 | -1 | -1 | -6 | 4
COCCCN1CCc2[nH]c(=S)[nH]c(=O)c2C1 | . | -1 | . | . | -9 | .
Cc1nn(S(=O)(=O)c2ccc(Cl)cc2)c(C)c1Sc1ccc([N+](=O)[O-])cc1 | . | -2 | -2 | -1 | -1 | 12*
Cc1ccc(NC(=O)CN(C)C(=O)Cn2ncc(Cl)c(Cl)c2=O)cc1 | . | 11 | 2 | -1 | -26 | +
CC(C)c1c(C(=O)N/N=C/C2CC=CCC2)nnn1-c1nonc1N (centres undefined) | . | -2 | 1 | -1 | -1 | 1
SMILES | TAG inh | GSK3beta inhib | GSK3A inh | STK33 kinase inh | Lipid droplet | LANA-H2A inh
C=CC[C@H](CC(=O)N[C@H](CO)Cc1ccccc1)C(=O)N[C@@H](COC(=O)[C@@H](CC=C)CC(=O)OC(C)(C)C)Cc1c[nH]c2ccccc12 | 16 | . | 0 | -1 | . | 19*
COc1cccc(CNc2ccc(F)c([N+](=O)[O-])c2)c1O | . | 0 | 0 | -2 | 14 | 5
C=CCn1c(SCC(=O)c2c(N)n(C)c(=O)n(C)c2=O)nc2sc(C)c(C)c2c1=O | . | . | -1 | -1 | . | 111*
Cc1c(NC(=O)CCN2C(=O)c3ccccc3C2=O)c(=O)n(-c2ccccc2)n1C | . | 0 | 0 | -3 | . | -1
CC(=O)Nc1cc(-c2ccccc2F)cn2c(-c3ccccc3)cnc12 | -8 | . | . | . | . | .
Cc1ccc(-c2cc(-c3ccccc3)nc(N(C)N)n2)cc1 | . | 1 | -2 | -1 | 20 | -5
CC(C)(C)NS(=O)(=O)c1ccc(CCC(=O)Nc2cc(Cl)ccc2Oc2ccccc2)cc1 | 44 | 1 | 7 | -3 | 21 | 5
COc1cc2c(cc1NC(=O)COC(=O)[C@@H](NC(=O)c1ccccc1F)C(C)C)oc1ccccc12 | -2 | 2 | 2 | 0 | 23 | -6
Cc1ccc2nc(-c3ccccc3)c(-c3ccccc3)nc2c1 | 11 | 1 | -2 | 0 | -45 | 3
Cc1cccc(OC(C)C(=O)Nc2ccc(N3CCCCC3)cc2)c1 (centres undefined) | 14 | 1 | 10 | -1 | . | 0
CC(C)(C)OC(=O)NCCCCCc1nnc(SCc2c(F)cccc2Cl)o1 | -28 | 0 | -1 | 1 | 13 | 14*
CCOc1ccccc1/C=N/NC(=O)c1nnn(-c2nonc2N)c1CN1CCCC1 | . | -86* | 109* | 1 | 6 | -2
COc1cc(C2c3cc4c(cc3C(O)C3COCC23)OCO4)cc(OC)c1OC (centres undefined) | 25 | . | . | . | . | .
Oc1ccc(N=Nc2ccc3c(c2)OCCO3)c2cccnc12 | 91* | 1 | -9 | -1 | -12 | -4
O=C1/C(=C\c2ccc(Cl)c(Cl)c2)CN(C(=O)CCN2CCOCC2)C/C1=C/c1ccc(Cl)c(Cl)c1 | 63* | . | . | . | . | .
CN(C)C=NC(=O)/C(C#N)=C1\CCc2ccccc2N1 | -6 | -34 | 52* | 10 | . | 8
Cc1[nH]nc2c1C(c1cccc(O)c1)C1=C(CC(C)(C)CC1=O)N2 (centres undefined) | 16 | -92* | 97* | 0 | . | -4
COc1ccc2c(CC(=O)O)cc(=O)oc2c1 | -10 | 5 | -3 | -1 | -18 | 0
O=C1N=c2ccccc2=C1c1[nH]c(=S)[nH]c1O | . | -1 | 9 | 5 | 1 | 12*
CC(Oc1ccc(Cl)cc1)C(=O)Nc1nccs1 (centres undefined) | 4 | -1 | -1 | -1 | . | 21*
Cc1ccc(S(=O)(=O)NC2CCCCC2)cc1 | . | . | -3 | -1 | . | 45*
Cc1nnsc1C(=O)Nc1cccc(Cl)c1 | 0 | -1 | 1 | -2 | 5 | 25*
O=C(NNS(=O)(=O)c1ccc(Br)cc1)c1cccs1 | -10 | 1 | -5 | 0 | -3 | 17*
O=C(c1ccccn1)N(CC1CCCO1)C1(C(=O)NC2CCCCC2)CCCCC1 (centres undefined) | -8 | -2 | 0 | 2 | . | 25*
COc1cccc(C(=O)N/N=C/c2ccc(OC3CSC3)cc2)c1 | -14 | 5 | 0 | -1 | 40 | 46*
